Reference: ChEMBL document CHEMBL1123392 (J Med Chem, 1986)
Active and inactive are the calls of the source. The rule behind the calls is not given here.

Columns and labels:
Rattus norvegicus [1] = experiment: Dopaminergic activity in rats rendered hypokinetic by the bilateral injection of 6-hydroxydopamine (6-OHDA) into the anterolateral hypothalamus at dose of 50 mg/kg sc; Inactive; type: functional, organism-based; set-up: dose 50 mg/kg
D(2) dopamine receptor = D(2) dopamine receptor (Rattus norvegicus, UniProt P61169); experiment: Compound was for its ability to displace [3H]haloperidol binding to rat striatal Dopamine receptor D2
In short: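 Rat striatal membranes at about 20 mg/mL final tissue concentration. [3H]haloperidol 2 nM, incubated 10 min. Nonspecific binding defined with (+)-butaclamol 1.0 μM.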

Rattus norvegicus [2] = species on record: Rattus norvegicus; experiment: Ability to induce contralateral rotational behavior in rats with a unilateral 6-OHDA-induced lesion of the nigrostriatal dopamine (DA) pathway.; type: functional
In short: (§1)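 Male Sprague–Dawley rats given unilateral 6-OHDA (8 μg in 3 μL, with ascorbic acid) into the left medial forebrain bundle under pentobarbital anesthesia. Rats were selected 3–4 weeks later for turning 8–10/min after apomorphine 0.25 mg/kg sc. Groups of 4–8 were dosed sc (in water or Tween 80 suspension) and recorded in automatic rotometers until turning stopped. Outputs: total contralateral turns and peak rotations/min.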

Rattus norvegicus [3] = experiment: Max. intensity of rotational behavior in rats with a unilateral 6-OHDA-induced lesion of the nigrostriatal dopamine (DA) pathway at dose of 2.5 mg/kg sc.; type: functional; in short: as §1
Rattus norvegicus [4] = experiment: Effective dose which lowered the serum prolactin levels after ip administration in rats; type: functional
In short: (§2)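 Sprague–Dawley rats given α-methyltyrosine 200 mg/kg ip 1 h before compound. Decapitated 30 min after ip or 60 min after oral dosing. Serum prolactin measured by double-antibody RIA. ED50 = dose lowering prolactin to 50% of the α-methyltyrosine-treated control, from one dose–response curve of at least seven doses with 7–9 rats per dose.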

[5] = target: T1, Adrenergic receptor alpha-1 (Rattus norvegicus, UniProt P15823+P23944+P43140); experiment: Ability to displace [3H]WB-4101 from rat brain alpha-1 adrenergic receptor
T1 sequence (P15823 whole entry): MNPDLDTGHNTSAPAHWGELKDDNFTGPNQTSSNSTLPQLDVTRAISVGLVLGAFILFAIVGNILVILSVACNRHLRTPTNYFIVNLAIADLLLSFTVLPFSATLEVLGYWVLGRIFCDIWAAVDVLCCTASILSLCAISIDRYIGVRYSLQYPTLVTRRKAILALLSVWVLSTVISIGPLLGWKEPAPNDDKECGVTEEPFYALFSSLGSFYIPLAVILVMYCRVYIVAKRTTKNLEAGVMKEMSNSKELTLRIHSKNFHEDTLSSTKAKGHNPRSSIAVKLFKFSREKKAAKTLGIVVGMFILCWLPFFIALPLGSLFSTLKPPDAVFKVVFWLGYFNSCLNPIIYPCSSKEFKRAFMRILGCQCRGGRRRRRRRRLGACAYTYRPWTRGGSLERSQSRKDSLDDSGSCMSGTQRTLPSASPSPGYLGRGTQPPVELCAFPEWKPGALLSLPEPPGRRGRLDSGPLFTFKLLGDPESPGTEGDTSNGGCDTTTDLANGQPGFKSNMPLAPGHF
T1 sequence (P23944 whole entry): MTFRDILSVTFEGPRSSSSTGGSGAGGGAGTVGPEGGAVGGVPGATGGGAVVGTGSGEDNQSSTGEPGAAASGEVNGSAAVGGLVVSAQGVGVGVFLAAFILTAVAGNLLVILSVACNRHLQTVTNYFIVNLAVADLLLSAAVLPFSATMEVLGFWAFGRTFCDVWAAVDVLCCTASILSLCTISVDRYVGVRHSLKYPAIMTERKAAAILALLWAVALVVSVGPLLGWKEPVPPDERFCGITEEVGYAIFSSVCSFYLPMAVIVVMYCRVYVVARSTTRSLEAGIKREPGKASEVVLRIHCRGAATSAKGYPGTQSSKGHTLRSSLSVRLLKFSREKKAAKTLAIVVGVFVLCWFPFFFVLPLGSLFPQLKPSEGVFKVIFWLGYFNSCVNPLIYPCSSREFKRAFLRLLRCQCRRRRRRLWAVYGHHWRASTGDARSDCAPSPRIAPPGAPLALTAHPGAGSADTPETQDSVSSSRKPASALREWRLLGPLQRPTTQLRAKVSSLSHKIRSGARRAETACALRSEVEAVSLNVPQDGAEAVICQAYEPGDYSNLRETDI
T1 sequence (P43140 whole entry): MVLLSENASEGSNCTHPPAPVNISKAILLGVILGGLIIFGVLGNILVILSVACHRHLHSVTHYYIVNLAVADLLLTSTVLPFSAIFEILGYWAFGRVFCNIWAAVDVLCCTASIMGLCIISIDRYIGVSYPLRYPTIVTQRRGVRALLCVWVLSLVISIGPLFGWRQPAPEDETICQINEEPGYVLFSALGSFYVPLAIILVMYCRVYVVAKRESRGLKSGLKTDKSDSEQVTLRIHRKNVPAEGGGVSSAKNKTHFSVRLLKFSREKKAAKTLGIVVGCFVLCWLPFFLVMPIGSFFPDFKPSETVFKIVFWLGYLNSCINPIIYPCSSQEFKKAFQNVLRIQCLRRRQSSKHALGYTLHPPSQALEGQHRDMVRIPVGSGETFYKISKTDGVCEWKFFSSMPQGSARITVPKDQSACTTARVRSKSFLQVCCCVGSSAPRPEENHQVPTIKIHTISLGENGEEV
In short: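 Rat whole brain minus cerebellum and brain stem, membranes at about 20 mg/mL final tissue concentration. [3H]WB-4101 0.22 nM, incubated 15 min. Nonspecific binding defined with (-)-norepinephrine 2 μM. IC50 = concentration giving 50% displacement of specific binding, taken from Hill linearization. Three separate experiments.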

Rattus norvegicus [6] = experiment: Effective dose which lowered the serum prolactin levels after po administration in rats; type: functional; in short: as §2
Rattus norvegicus [7] = experiment: Dopaminergic activity in rats rendered hypokinetic by the bilateral injection of 6-hydroxydopamine (6-OHDA) into the anterolateral hypothalamus at dose of 5 mg/kg sc; type: functional; details: route subcutaneous
Rattus norvegicus [8] = experiment: Dopaminergic activity in rats rendered hypokinetic by the bilateral injection of 6-hydroxydopamine (6-OHDA) into the anterolateral hypothalamus at dose of 25 mg/kg sc; type: functional; details: route subcutaneous
Rattus norvegicus [9] = experiment: Dopaminergic activity in rats rendered hypokinetic by the bilateral injection of 6-hydroxydopamine (6-OHDA) into the anterolateral hypothalamus at dose of 25 mg/kg sc; Inactive; type: functional, organism-based; set-up: dose 25 mg/kg
Rattus norvegicus [10] = experiment: Dopaminergic activity in rats rendered hypokinetic by the bilateral injection of 6-hydroxydopamine (6-OHDA) into the anterolateral hypothalamus at dose of 2.5 mg/kg sc; type: functional; details: route subcutaneous
Rattus norvegicus [11] = experiment: Dopaminergic activity in rats rendered hypokinetic by the bilateral injection of 6-hydroxydopamine (6-OHDA) into the anterolateral hypothalamus at dose of 10 mg/kg sc; type: functional; details: route subcutaneous
Rattus norvegicus [12] = experiment: Dopaminergic activity in rats rendered hypokinetic by the bilateral injection of 6-hydroxydopamine (6-OHDA) into the anterolateral hypothalamus at dose of 1.25 mg/kg sc; type: functional; details: route subcutaneous
Rattus norvegicus [13] = experiment: Dopaminergic activity in rats rendered hypokinetic by the bilateral injection of 6-hydroxydopamine (6-OHDA) into the anterolateral hypothalamus at dose of 50 mg/kg sc; type: functional; details: route subcutaneous
Rattus norvegicus [14] = experiment: Max. intensity of rotational behavior in rats with a unilateral 6-OHDA-induced lesion of the nigrostriatal dopamine (DA) pathway at dose of 2.5 mg/kg sc; type: functional; details: route subcutaneous; in short: as §1
Rattus norvegicus [15] = species on record: Rattus norvegicus; experiment: Ability to induce contralateral rotational behavior in rats with a unilateral 6-OHDA-induced lesion of the nigrostriatal dopamine (DA) pathway; type: functional; in short: as §1
[16] = Rattus norvegicus, Serum, ip, read-out: ED50
[17] = Rattus norvegicus, Serum, po, read-out: ED50

Chain of D(2) dopamine receptor (P61169 whole entry): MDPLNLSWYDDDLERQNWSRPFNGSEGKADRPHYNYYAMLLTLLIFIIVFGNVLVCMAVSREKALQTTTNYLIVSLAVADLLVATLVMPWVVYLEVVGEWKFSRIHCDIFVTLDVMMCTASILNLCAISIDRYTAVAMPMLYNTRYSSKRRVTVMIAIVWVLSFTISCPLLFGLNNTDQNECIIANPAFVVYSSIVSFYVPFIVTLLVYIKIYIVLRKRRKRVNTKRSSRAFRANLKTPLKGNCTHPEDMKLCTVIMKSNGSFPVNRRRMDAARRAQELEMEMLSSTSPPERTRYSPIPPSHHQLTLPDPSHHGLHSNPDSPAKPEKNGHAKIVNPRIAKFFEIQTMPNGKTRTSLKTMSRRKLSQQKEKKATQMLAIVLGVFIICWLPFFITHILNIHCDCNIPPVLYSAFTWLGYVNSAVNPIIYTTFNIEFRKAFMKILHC

## COc1cc(C(O)CN2CCN(c3cccccc3=O)CC2)cc(OC)c1OC (centres undefined)
Rattus norvegicus [1]
  Activity: inactive

## COc1ccc([C@H](O)CN2CCN(c3cccccc3=O)CC2)cc1OC [CILADOPA]
D(2) dopamine receptor
  IC50: 2200 nM
Rattus norvegicus [2]
  Activity: 1770
Rattus norvegicus [3]
  Max intensity: 10.7 rotations min-1
Rattus norvegicus [4]; [16]
  ED50: 0.36 mg/kg
[5]
  IC50: 1090 nM
Rattus norvegicus [6]; [17]
  ED50: 0.9 mg/kg
Rattus norvegicus [7]
  Activity: 320

## COc1cccc(C(O)CN2CCN(c3cccccc3=O)CC2)c1 (centres undefined)
Rattus norvegicus [1]
  Activity: inactive

## O=c1cccccc1N1CCN(CCc2ccc(O)c(O)c2)CC1
D(2) dopamine receptor
  IC50: 760 nM
Rattus norvegicus [8]
  Activity: 98

## NCCc1ccc(O)c(O)c1 [DOPAMINE]
[5]
  IC50: 90000 nM

## O=c1cccccc1N1CCN(CC(O)c2ccc(F)cc2)CC1 (centres undefined)
Rattus norvegicus [1]
  Activity: inactive

## O=c1cccccc1N1CCN(CCc2ccc(F)cc2)CC1
Rattus norvegicus [1]
  Activity: inactive

## COc1cc(C(O)CN2CCN(c3cccccc3=O)CC2)ccc1O (centres undefined)
Rattus norvegicus [9]
  Activity: inactive

## COc1ccc(CC/N=c2/cccccc2O)cc1OC
Rattus norvegicus [1]
  Activity: inactive

## COc1ccc(C(O)CN2CCN(c3ccccc3)CC2)cc1OC (centres undefined)
Rattus norvegicus [1]
  Activity: inactive

## COc1ccc([C@H](O)[C@@H](C)N2CCN(c3cccccc3=O)CC2)cc1OC (stereo in doubt; 14)
D(2) dopamine receptor
  IC50: 1050 nM
Rattus norvegicus [2]
  Activity: 1903
Rattus norvegicus [3]; 2.5 mg/kg
  Max intensity: 9.5 rotations min-1
Rattus norvegicus [4]
  ED50: 0.2 mg/kg
Rattus norvegicus [6]; [17]
  ED50: 0.25 mg/kg
Rattus norvegicus [10]
  Activity: 111

## COc1ccc(CCN2CCN(c3cccccc3=O)CC2)cc1OC
D(2) dopamine receptor
  IC50: 880 nM
Rattus norvegicus [11]
  Activity: 101

## COc1ccc([C@H](O)[C@@H](C)N2CCN(c3cccccc3=O)CC2)cc1OC (stereo in doubt; 18)
Rattus norvegicus [12]
  Activity: 186
Rattus norvegicus [2]
  Activity: 2109
Rattus norvegicus [3]; 2.5 mg/kg
  Max intensity: 14.6 rotations min-1
Rattus norvegicus [4]
  ED50: 0.04 mg/kg
Rattus norvegicus [6]
  ED50: 0.15 mg/kg

## O=c1cccccc1N1CCN(CCc2ccccc2)CC1
Rattus norvegicus [1]
  Activity: inactive

## COc1ccc([C@@H](O)[C@@H](C)N2CCN(c3cccccc3=O)CC2)cc1OC
D(2) dopamine receptor
  IC50: 8550 nM
Rattus norvegicus [11]
  Activity: 55

## COc1ccc([C@@H](O)CN2CCN(c3cccccc3=O)CC2)cc1OC
D(2) dopamine receptor
  IC50: 16600 nM
Rattus norvegicus [2]
  Activity: 140
Rattus norvegicus [3]
  Max intensity: 1.3 rotations min-1
Rattus norvegicus [4]; [16]
  ED50: 2.7 mg/kg
[5]
  IC50: 1440 nM
Rattus norvegicus [7]
  Activity: 27

## COc1ccc(CCN2CCCN(c3cccccc3=O)CC2)cc1OC
Rattus norvegicus [1]
  Activity: inactive

## COc1ccc(C(O)CN2CCN(c3cccccc3=O)CC2)cc1 (centres undefined)
Rattus norvegicus [13]
  Activity: 105

## CC(C)C[C@H]1C(=O)N2CCC[C@H]2[C@]2(O)O[C@](NC(=O)[C@@H]3C=C4c5cccc6[nH]c(Br)c(c56)C[C@H]4N(C)C3)(C(C)C)C(=O)N12 [BROMOCRIPTINE]
Rattus norvegicus [2]
  Activity: 836
Rattus norvegicus [3]
  Max intensity: 4.7 rotations min-1
Rattus norvegicus [4]; [16]
  ED50: 0.24 mg/kg
Rattus norvegicus [11]
  Activity: 112
Rattus norvegicus [6]; [17]
  ED50: 0.6 mg/kg

## O=c1cccccc1N1CCN(CC(O)c2ccccc2)CC1 (centres undefined)
Rattus norvegicus [1]
  Activity: inactive

## COc1ccc([C@H](O)[C@@H](C)N2CCN(c3cccccc3=O)CC2)cc1OC (stereo in doubt; 17)
Rattus norvegicus [2]
  Activity: 121
Rattus norvegicus [3]; 2.5 mg/kg
  Max intensity: 1.1 rotations min-1
Rattus norvegicus [4]
  ED50: 2.2 mg/kg
Rattus norvegicus [10]
  Activity: 20

## COc1ccc(C(O)CN2CCN(c3cccccc3=O)CC2)cc1OC.Cl (centres undefined)
D(2) dopamine receptor
  IC50: 1500 nM
Rattus norvegicus [14]
  Max intensity: 9.2 rotations min-1
Rattus norvegicus [4]; [16]
  ED50: 0.48 mg/kg
[5]
  IC50: 1070 nM
Rattus norvegicus [11]
  Activity: 191
Rattus norvegicus [6]; [17]
  ED50: 2 mg/kg
Rattus norvegicus [15]
  Activity: 823

## COc1ccc(CCNCC/N=c2/cccccc2O)cc1OC
Rattus norvegicus [1]
  Activity: inactive
